These results are taken from ChEMBL document CHEMBL4184148 (Bioorg Med Chem Lett, 2017).

One assay concerns HeLa. The assay is described as follows: Cytotoxicity against human HeLa cells assessed as reduction in cell viability after 72 hrs by CellTiter-Glo assay. In kind it is functional, cell-based. A digest of the protocol:
(§1)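 Cells were treated across a dose-response range for 72 h, and viability was read by CellTiter-Glo luminescence. Measurements were made in triplicate and reported with standard error.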
(In general: ATP-based viability assays read luminescence as a measure of living cells.)

The target of assay [1] is T1, Aurora kinase B (Homo sapiens, UniProt Q96GD4). The assay is described as follows: Inhibition of recombinant full length His-tagged human Aurora B expressed in baculovirus expression system by Z'LYTE assay. The method, boiled down: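 Z'LYTE biochemical kinase assay run at the Km ATP concentration for each kinase. IC50 was determined and reported ± standard error.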
T1 sequence (Q96GD4 whole entry): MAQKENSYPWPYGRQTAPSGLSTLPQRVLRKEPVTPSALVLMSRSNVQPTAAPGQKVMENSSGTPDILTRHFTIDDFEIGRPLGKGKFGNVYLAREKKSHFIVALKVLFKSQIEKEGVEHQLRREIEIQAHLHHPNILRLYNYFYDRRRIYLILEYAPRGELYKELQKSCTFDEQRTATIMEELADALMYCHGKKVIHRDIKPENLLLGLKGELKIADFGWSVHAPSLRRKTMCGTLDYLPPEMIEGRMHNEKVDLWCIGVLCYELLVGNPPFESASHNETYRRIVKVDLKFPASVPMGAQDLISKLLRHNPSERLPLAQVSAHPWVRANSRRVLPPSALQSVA

A further assay relates to PC-3. The assay is described as follows: Cytotoxicity against human PC3 cells assessed as reduction in cell viability after 72 hrs by CellTiter-Glo assay. In kind it is functional, cell-based. The settings on record: PC-3, 72 h. The method, boiled down:
as §1

The subject of assay [2] is HCT-116. Put plainly: Induction of cell cycle arrest in human HCT116 cells assessed as accumulation of 4N DNA content at 500 nM after 48 hrs by propidium iodide staining-based flow cytometry. The class given is functional.
The target in the next assay is T2, Aurora kinase C (Homo sapiens, UniProt Q9UQB9).
T2 sequence (Q9UQB9 whole entry): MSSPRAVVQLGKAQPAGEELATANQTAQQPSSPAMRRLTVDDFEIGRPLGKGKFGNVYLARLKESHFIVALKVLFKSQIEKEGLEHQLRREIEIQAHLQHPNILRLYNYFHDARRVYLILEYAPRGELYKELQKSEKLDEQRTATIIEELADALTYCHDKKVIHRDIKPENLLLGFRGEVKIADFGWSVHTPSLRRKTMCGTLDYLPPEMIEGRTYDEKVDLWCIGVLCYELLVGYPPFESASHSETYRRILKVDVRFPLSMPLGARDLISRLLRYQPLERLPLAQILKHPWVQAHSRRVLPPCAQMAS
Put plainly: Inhibition of recombinant full length GST-tagged human Aurora C expressed in baculovirus expression system by Z'LYTE assay. The method, boiled down: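 Biochemical IC50 from a Z'LYTE kinase assay, with ATP at the Km for each kinase. Values are reported with standard error.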

In assay [3] the test system is HCT-116. The assay is described as follows: Cytotoxicity against human HCT116 cells assessed as reduction in cell viability after 72 hrs by CellTiter-Glo assay. In kind it is functional, cell-based. Conditions: HCT-116, 72 h. The method, boiled down: as §1
In assay [4] the target is T1, Aurora kinase B. The assay is described as follows: Inhibition of Aurora B in human HCT116 cells assessed as reduction in histone H3 phosphorylation at S10 residues after 4 hrs by Western blot analysis. In kind it is cell-based. The method, boiled down:
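Cells were exposed to compound in dose-response for 4 h, then lysed for western blotting of histone H3 pS10. The cellular EC50 was derived from the dose-response curves. Three replicate experiments were run.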
In general terms: In western blotting, separated proteins are transferred to a membrane and probed.

A further assay deals with HEK293. The assay is described as follows: Cytotoxicity against human HEK293 cells assessed as reduction in cell viability after 72 hrs by CellTiter-Glo assay. In kind it is cell-based. Conditions: HEK293, 72 h. The method, boiled down:
as §1

The source made the active and inactive calls. The calls are words filed in the database; no cut-off is given here. Some results are limits rather than exact numbers.

Regarding `CCOC(=O)c1[nH]cc2c1NC1=C(C(=O)CCC1)[C@H]2c1cccc(Oc2nc3ccccc3[nH]2)c1`, the IC50 with HeLa was 6.11 nM; at Aurora kinase B [1], 34 nM; in the assay on PC-3 it was > 10000 nM; on Aurora kinase C it was 91 nM; in the assay on HCT-116 [3] it was 3710 nM; in the assay on HEK293, 5860 nM. Moreover, the outcome in the assay on HCT-116 [2] was Active. Further, the EC50 at Aurora kinase B [4] was determined as 27 nM.

As a reminder, the IC50 is the concentration that inhibits the measured activity by half. Usually EC50 stands for the concentration at which the effect is half-maximal.
